Measured values from different studies.
BRAF V600E: Serine/threonine-protein kinase B-raf (BRAF, Homo sapiens, UniProt P15056, V600E)
BRAF: Serine/threonine-protein kinase B-raf (BRAF, Homo sapiens, UniProt P15056)

Compound	target	test	setting	remaining binding
O=C(NCCCN1CCOCC1)c1ccc(Nc2ncc(Cl)c(-c3ccc(Cl)s3)n2)cc1	BRAF V600E	binding, competition with immobilised ligand	1 µM	92%
c1cnn2ncc(-c3ccnc(N4CCC45COC5)n3)c2c1	BRAF	binding	1 µM	56%
Cc1cnc(Nc2ccc(C(=O)N3CCC(N4CCCC4)CC3)cc2)nc1-c1cc2ccccc2s1	BRAF	binding, competition with immobilised ligand	1 µM	46%
CNC(=O)[C@@H]1CC[C@@H](n2c(-c3ccc4cnccc4c3)nc3ccc(C(=O)NCc4cccc(C(N)=O)c4)cc32)C1	BRAF	binding, competition with immobilised ligand	1 µM	100%
FC(F)(F)Oc1cccc(-c2cnc3ccc(-c4ccncc4)nn23)c1	BRAF	cell-free assay, competition with immobilised ligand	5 µM	32%
N#Cc1ccccc1CSc1nnc2c(n1)[nH]c1ccccc12	BRAF	binding, competition with immobilised ligand	10 µM	94%
CCC(=N\O)/C(C)=C/c1ccc(F)cc1	BRAF V600E	cell-free assay, competition with immobilised ligand	1 µM	77%
N[C@H]1CCN(c2nccc(-c3cnn4ncccc34)n2)C1	BRAF V600E	binding	1 µM	92%
Cc1cc(NC(=O)c2cccc(S(F)(F)(F)(F)F)c2)cc(-n2ccn3nc(-c4cccnc4)cc23)c1	BRAF V600E	cell-free assay, competition with immobilised ligand	1 µM	24.4%
CCN1CCN(Cc2ccc(C(=O)Nc3ccc(C)c(Oc4ccc5c(c4)CC(=O)N5)c3)cc2C(F)(F)F)CC1	BRAF	binding, competition with immobilised ligand	1 µM	64%
O=C(c1ccc(Nc2ncc(Cl)c(-c3cc4ccccc4s3)n2)cc1)N1CCC(N2CCCC2)CC1	BRAF	binding, competition with immobilised ligand	1 µM	64%
NS(=O)(=O)c1cc(NC(=O)C2(c3ccccc3Cl)CC2)ccc1Oc1cccc(Cl)c1	BRAF	cell-free assay, competition with immobilised ligand	1 µM	71%
c1cncc(-c2cccc(Nc3nccc(NC4CCCCC4)n3)c2)c1	BRAF	binding, competition with immobilised ligand	10 µM	69%
COc1ncc2cc3ccccc3nc2c1C#N	BRAF V600E	cell-free assay, competition with immobilised ligand	5 µM	100%
Cc1cnn2ncc(-c3ccnc(N(C)C)n3)c2c1	BRAF	binding	1 µM	82%
Cc1cc(-n2nc(Cc3cc(F)cc(C(F)(F)F)c3)nc2C)ccc1C(N)=O	BRAF	cell-free assay, competition with immobilised ligand	1 µM	86%
Nc1ncc2c(n1)-c1c([nH]c3ccc(C#CC4CC4)cc13)CCCC2	BRAF V600E	binding, competition with immobilised ligand	1 µM	88%
C[C@@H]1CN(c2ccc3ncc(-c4ccc5[nH]nc(C6CC6)c5c4)n3n2)C[C@H](C)O1	BRAF	binding, competition with immobilised ligand	50 nM	91%

Compound	target	test	setting	remaining binding
COc1cnc(Nc2cccc(S(N)(=O)=O)c2)nc1N1CCN(c2ccccc2)C(=O)C1	BRAF	binding, competition with immobilised ligand	1 µM	87%
CS(=O)(=O)N1CCCC(NC(=O)[C@H](CCC2CCCCC2)NC(=O)c2ccc(CNc3ncnc4c3nnn4-c3ccccc3)cc2)C1 (stereo partly drawn)	BRAF	cell-free assay, competition with immobilised ligand	0.1 µM	81%
O=C(c1ccc(Nc2ncc(Cl)c(-c3ccc(Cl)s3)n2)cc1)N1CCC(N2CCCC2)CC1	BRAF V600E	binding, competition with immobilised ligand	1 µM	37%
CN(C)c1nccc(-c2cnn3ncccc23)n1	BRAF V600E	binding	1 µM	69%
O=C(Nc1c[nH]nc1C(=O)NC1CCNCC1)c1cc(F)cc(F)c1	BRAF	binding, competition with immobilised ligand	1 µM	100%
CN1CCN(c2ccc(Nc3nccc(-c4ccccc4)n3)cc2C(F)(F)F)CC1	BRAF V600E	binding	10 µM	31%
COc1cc(-c2cn(C3CCc4ccccc4N(CC(F)(F)F)C3=O)nn2)ccc1-n1ccc(C)n1 (stereo not drawn)	BRAF	cell-free assay, competition with immobilised ligand	1 µM	100%
C[C@@H](c1ccc(-n2cnc3c(N)ncnc32)cc1)N1CCc2nn(C)c(Cc3ccccc3)c2C1=O	BRAF	binding, competition with immobilised ligand	0.1 µM	100%
CN(CCCC(F)(F)F)c1nccc(-c2cnn3ncccc23)n1	BRAF V600E	binding	1 µM	100%
Cc1nc(Cc2cccc(C(F)(F)F)c2)sc1-c1ccc(C(N)=O)nc1	BRAF V600E	cell-free assay, competition with immobilised ligand	1 µM	100%
C[C@H]1CCN(c2nccc(-c3cnn4ncccc34)n2)C1	BRAF V600E	binding	1 µM	93%
CN(C)C(=O)Cn1cc(-c2nc(C3(c4ccc(-c5cnc(N)nc5)cc4)CC3)no2)cn1	BRAF	cell-free assay, competition with immobilised ligand	1 µM	88%
COc1ccnn2ncc(-c3ccnc(N(C)C)n3)c12	BRAF	binding	1 µM	48%
C=CC(=O)N1CCC(C(=O)NCC(=O)N2CCN(c3nc(-c4cnc(N)nc4C(F)F)nc(N4CCOCC4)n3)CC2)CC1	BRAF V600E	binding, competition with immobilised ligand	1 µM	89%
O=C(c1ccc(Nc2nccc(-c3cc4ccccc4s3)n2)cc1)N1CCC(N2CCCC2)CC1	BRAF V600E	binding, competition with immobilised ligand	1 µM	21%
CN(c1nccc(-c2cnn3ncccc23)n1)C1CC1	BRAF V600E	binding	1 µM	100%
O=C(NCCCN1CCOCC1)c1ccc(Nc2nccc(-c3cc4ccccc4s3)n2)cc1	BRAF	binding, competition with immobilised ligand	1 µM	77%
O=C(NCC1CCOCC1)c1n[nH]cc1NC(=O)c1c(F)cccc1F	BRAF V600E	binding, competition with immobilised ligand	1 µM	100%
